In data set [1] the test system is HUVEC. As to the kind of experiment: Acute cytotoxicity against HUVEC at 100 ug/ml after 8 hrs by microscopic analysis. The data set is classed as cell-based. The settings on record: human. Put shortly:
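Acute cytotoxicity judged by microscopic inspection of treated samples during the assay period on Matrigel.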

Data set [2] deals with HUVEC. As to the kind of experiment: Antiangiogenic activity in HUVEC assessed as inhibition of tube formation at 100 ug/ml after 8 hrs by microscopic analysis. The data set is classed as functional, cell-based. The settings on record: Homo sapiens. Put shortly: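 HUVECs plated on Matrigel to form capillary tube-like structures; tubular structure formation scored as inhibition rate versus untreated control; mean with SD from three independent experiments.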

The test system of data set [3] is ES2. The experiment in a line: Antiinvasive activity against human ES2 cells in matrigel-coated transwell chamber after 8 hrs by Crystal violet staining-based microscopy. It is filed as functional, cell-based. The method in brief:
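Invasion assessed in Matrigel-coated Transwell chambers; ES-2 cells allowed to invade the Matrigel and reach the other side of the membrane over 8 h; graded doses tested.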

Data set [4] deals with ES2. As to the kind of experiment: Antimigratory activity against human ES2 cells in transwell chamber at 100 ug/ml after 3 hrs by Crystal violet staining-based microscopy. The data set is classed as functional, cell-based. Put shortly:
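ES-2 cells placed in Transwell chambers with 8 µm micropore membranes, no Matrigel coating; cells crossing the membrane counted as migration rate relative to control; mean with SD from three independent experiments.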

Another data set deals with Aorta. The experiment in a line: Antiangiogenic activity against Sprague-Dawley rat aortic rings assessed as inhibition of new microvessel growth at 100 ug/ml after 6 days. The data set is classed as functional, tissue-based. Put shortly:
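Rat aortic rings embedded on Matrigel; microvessel outgrowth from the ring scored and expressed as inhibition rate versus control; mean with SD from three independent experiments.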

The nature of data set [5]: Cytotoxicity against human ES2 cells after 24 hrs by MTT assay. The data set is classed as functional. The settings on record: ES-2, 24 h.
Data set [6] addresses 72 kDa type IV collagenase (Homo sapiens, UniProt P08253). The experiment in a line: Inhibition of recombinant MMP2 (unknown origin) using […] as substrate incubated for 5 mins prior to substrate addition measured after 60 mins by UV-Vis spectrophotometry.
For data set [7], the target named is T1, Aminopeptidase N (Homo sapiens, UniProt P15144). As to the kind of experiment: Ratio of betastatin IC50 to compound IC50 for APN in human ES-2 cells. It is filed as cell-based.
T1 sequence (P15144 whole entry): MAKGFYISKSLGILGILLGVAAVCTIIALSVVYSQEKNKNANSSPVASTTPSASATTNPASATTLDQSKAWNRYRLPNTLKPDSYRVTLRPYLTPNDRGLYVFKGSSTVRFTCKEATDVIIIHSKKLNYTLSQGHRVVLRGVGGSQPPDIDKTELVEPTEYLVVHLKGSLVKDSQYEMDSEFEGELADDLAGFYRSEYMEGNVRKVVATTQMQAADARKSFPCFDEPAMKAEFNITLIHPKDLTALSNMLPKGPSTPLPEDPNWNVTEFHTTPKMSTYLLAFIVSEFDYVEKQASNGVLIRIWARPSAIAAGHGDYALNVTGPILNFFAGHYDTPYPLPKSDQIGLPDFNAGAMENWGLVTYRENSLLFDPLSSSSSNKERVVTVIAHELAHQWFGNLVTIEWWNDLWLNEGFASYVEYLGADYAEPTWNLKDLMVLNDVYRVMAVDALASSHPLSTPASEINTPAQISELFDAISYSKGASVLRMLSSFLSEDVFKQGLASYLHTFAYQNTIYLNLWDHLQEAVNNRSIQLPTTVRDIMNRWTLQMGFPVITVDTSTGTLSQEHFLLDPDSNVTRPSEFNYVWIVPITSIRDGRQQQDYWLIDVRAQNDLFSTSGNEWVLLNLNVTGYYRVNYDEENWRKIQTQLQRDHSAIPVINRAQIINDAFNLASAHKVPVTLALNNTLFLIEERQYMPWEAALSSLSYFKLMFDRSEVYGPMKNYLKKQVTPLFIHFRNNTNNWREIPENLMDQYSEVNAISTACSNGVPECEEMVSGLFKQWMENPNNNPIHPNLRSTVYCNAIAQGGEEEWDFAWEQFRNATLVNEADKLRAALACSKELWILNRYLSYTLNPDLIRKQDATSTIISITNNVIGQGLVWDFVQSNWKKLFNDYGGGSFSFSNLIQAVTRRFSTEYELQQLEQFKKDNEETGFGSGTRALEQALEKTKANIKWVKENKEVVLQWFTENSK
For data set [8], the target named is T2, Aminopeptidase N (Sus scrofa, UniProt P15145).
T2 sequence (P15145 whole entry): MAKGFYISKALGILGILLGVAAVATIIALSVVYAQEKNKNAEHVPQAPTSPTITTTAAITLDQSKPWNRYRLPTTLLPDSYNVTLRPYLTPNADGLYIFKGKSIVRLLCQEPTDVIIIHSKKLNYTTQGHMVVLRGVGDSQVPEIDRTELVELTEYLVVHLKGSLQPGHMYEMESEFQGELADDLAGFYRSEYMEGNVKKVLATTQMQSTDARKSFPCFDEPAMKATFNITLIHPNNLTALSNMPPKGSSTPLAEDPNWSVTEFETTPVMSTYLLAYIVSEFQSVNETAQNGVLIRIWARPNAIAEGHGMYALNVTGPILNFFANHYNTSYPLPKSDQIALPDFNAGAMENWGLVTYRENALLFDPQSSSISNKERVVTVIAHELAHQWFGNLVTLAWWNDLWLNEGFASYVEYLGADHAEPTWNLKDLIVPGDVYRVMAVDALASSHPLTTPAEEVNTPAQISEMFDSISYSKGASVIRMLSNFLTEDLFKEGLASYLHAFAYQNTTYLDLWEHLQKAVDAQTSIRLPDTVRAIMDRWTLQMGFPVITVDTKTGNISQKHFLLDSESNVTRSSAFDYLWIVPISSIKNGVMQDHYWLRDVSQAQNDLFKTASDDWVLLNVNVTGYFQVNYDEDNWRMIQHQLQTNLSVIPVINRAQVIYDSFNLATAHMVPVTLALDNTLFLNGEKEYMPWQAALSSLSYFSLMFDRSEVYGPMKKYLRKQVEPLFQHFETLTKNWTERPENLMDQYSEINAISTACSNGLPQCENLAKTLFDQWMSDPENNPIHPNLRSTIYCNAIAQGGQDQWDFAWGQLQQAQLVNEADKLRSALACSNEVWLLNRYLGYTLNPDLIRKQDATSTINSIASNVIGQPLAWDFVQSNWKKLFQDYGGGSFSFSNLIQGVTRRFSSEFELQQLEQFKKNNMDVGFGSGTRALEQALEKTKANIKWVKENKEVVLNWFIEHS
As to the kind of experiment: Inhibition of pig kidney APN using L-Leu-p-nitroanilide as substrate incubated for 5 mins prior to substrate addition measured after 30 mins by UV-Vis spectrophotometry.

Data set [9] deals with T1, Aminopeptidase N. As to the kind of experiment: Inhibition of APN in human ES-2 cells using L-Leu-p-nitroanilide as substrate incubated for 5 mins prior to substrate addition measured after 1 hr by UV-Vis spectrophotometry. The data set is classed as cell-based.

pIC50: −log10 of the molar value. The source made the active and inactive calls. No cut-off for these calls is given here. Bounds are passed on as bounds.

Chain of 72 kDa type IV collagenase (P08253 whole entry): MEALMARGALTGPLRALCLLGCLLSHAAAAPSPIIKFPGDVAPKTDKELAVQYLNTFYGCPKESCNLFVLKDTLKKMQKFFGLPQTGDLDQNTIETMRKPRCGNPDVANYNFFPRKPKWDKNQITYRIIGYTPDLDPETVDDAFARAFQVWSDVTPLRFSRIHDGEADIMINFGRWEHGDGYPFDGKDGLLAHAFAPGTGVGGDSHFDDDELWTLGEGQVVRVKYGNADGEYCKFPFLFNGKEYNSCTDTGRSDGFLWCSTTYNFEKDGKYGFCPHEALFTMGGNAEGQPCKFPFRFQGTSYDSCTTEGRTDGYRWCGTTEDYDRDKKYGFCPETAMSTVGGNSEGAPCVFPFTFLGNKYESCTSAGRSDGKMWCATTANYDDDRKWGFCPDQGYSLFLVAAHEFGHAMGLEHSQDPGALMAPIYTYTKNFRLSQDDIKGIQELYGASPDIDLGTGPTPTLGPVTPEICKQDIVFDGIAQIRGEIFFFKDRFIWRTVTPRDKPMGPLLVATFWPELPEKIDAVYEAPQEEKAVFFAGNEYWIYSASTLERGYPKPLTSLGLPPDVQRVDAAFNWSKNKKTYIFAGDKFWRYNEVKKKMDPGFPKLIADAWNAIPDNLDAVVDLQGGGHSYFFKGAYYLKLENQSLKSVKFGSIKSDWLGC

In the case of `CC(C)C[C@H](NC(=O)[C@@H](O)[C@H](N)Cc1ccccc1)C(=O)O` [UBENIMEX], the Activity entry in the data set on HUVEC [1] was “Non-toxic”; with ES2 [3] it was “Dose-dependent effect”. Moreover, the result in the data set on HUVEC [2] and in the data set with Aorta was Active. In the data set with ES2 [4], the outcome was inactive. In [5], halving of growth (GI50) required 350 µM.

On to `CC(C)C[C@H](NC(=O)NCc1ccccc1)C(=O)NO`, for which the figures for the negative logarithm of the IC50 (pIC50) (in data set [6]; against Aminopeptidase N [8]; against Aminopeptidase N [9]) were less than 3.30, 6.07 and 5.52, respectively. Besides, the Activity entry was “Non-toxic” in the data set with HUVEC [1] and “Dose-dependent effect” with ES2 [3]. Besides, the outcome in the data set on HUVEC [2] and with Aorta was Active. Also, the Ratio IC50 on Aminopeptidase N [7] was determined as 10. Further, the result in the data set on ES2 [4] was inactive. In addition, the GI50 (as a rule, the concentration at which growth is held to half of that of the control) in data set [5] was more than 1000 µM.

The record behind these values is ChEMBL document CHEMBL2390954, “Discovery of a synthetic Aminopeptidase N inhibitor LB-4b as a potential anticancer agent” (Bioorg Med Chem Lett, 2013).
